For assay [1], the system named is Oryctolagus cuniculus. Put plainly: Suppression of hypertonic saline solution-induced increase in intraocular pressure in New Zealand rabbit model of glaucoma assessed as reduction in intraocular pressure dosed as 1% eye drops formulation via direct instillation into eye conjunctive pocket measured after 240 mins post dose relative to untreated control. Type of assay: functional.

In assay [2] the test system is Oryctolagus cuniculus. Description: Suppression of hypertonic saline solution-induced increase in intraocular pressure in New Zealand rabbit model of glaucoma assessed as reduction in intraocular pressure dosed as 1% eye drops formulation via direct instillation into eye conjunctive pocket measured after 60 mins post dose relative to untreated control. Type of assay: functional.

The test system of assay [3] is Oryctolagus cuniculus. Description: Suppression of hypertonic saline solution-induced increase in intraocular pressure in New Zealand rabbit model of glaucoma assessed as reduction in intraocular pressure dosed as 1% eye drops formulation via direct instillation into eye conjunctive pocket measured after 30 mins post dose relative to untreated control. The class given is functional.

For assay [4], the system named is Oryctolagus cuniculus. Description: Suppression of hypertonic saline solution-induced increase in intraocular pressure in New Zealand rabbit model of glaucoma assessed as reduction in intraocular pressure dosed as 1% eye drops formulation via direct instillation into eye conjunctive pocket measured after 120 mins post dose relative to untreated control. The class given is functional.

Assay [5] is filed under the species Homo sapiens. Description: Selectivity index, ratio of Ki for inhibition of human CA1 to Ki for inhibition of human CA4. The essentials:
(§1)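 Ratio of Ki values. Each Ki came from stopped-flow CA-catalysed CO2 hydration with recombinant in-house hCA isoforms, phenol red 0.2 mM read at 557 nm, 20 mM Hepes pH 7.5, 20 mM Na2SO4, and CO2 1.7–17 mM. Inhibitor and enzyme were preincubated 15 min at room temperature. Initial rates, less the uncatalysed rate, were fit by nonlinear least squares with Cheng–Prusoff. Mean of ≥3 determinations.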

The species entered for assay [6] is Homo sapiens. Description: Selectivity index, ratio of Ki for inhibition of human CA1 to Ki for inhibition of human CA2. The procedure, abridged: as §1
For assay [7], the target named is Carbonic anhydrase 4 (Homo sapiens, UniProt P22748). Put plainly: Inhibition of human CA4 preincubated for 15 mins by stopped-flow CO2 hydration kinetic assay based Cheng-Prusoff equation analysis.
The species named for assay [8] is Homo sapiens. Put plainly: Selectivity index, ratio of Ki for inhibition of human CA4 to Ki for inhibition of human CA12. The procedure, abridged: as §1
For assay [9], the species on record is Homo sapiens. Description: Selectivity index, ratio of Ki for inhibition of human CA1 to Ki for inhibition of human CA12. The essentials: as §1
For assay [10], the species on record is Homo sapiens. Description: Selectivity index, ratio of Ki for inhibition of human CA2 to Ki for inhibition of human CA12. The essentials: as §1
Assay [11] deals with Carbonic anhydrase 12 (Homo sapiens, UniProt O43570). Description: Inhibition of human CA12 preincubated for 15 mins by stopped-flow CO2 hydration kinetic assay based Cheng-Prusoff equation analysis.
In assay [12] the target is Carbonic anhydrase 2 (Homo sapiens, UniProt P00918). Description: Inhibition of human CA2 preincubated for 15 mins by stopped-flow CO2 hydration kinetic assay based Cheng-Prusoff equation analysis.
The target in assay [13] is Carbonic anhydrase 1 (Homo sapiens, UniProt P00915). Description: Inhibition of human CA1 preincubated for 15 mins by stopped-flow CO2 hydration kinetic assay based Cheng-Prusoff equation analysis.
For assay [14], the species on record is Homo sapiens. Description: Selectivity index, ratio of Ki for inhibition of human CA2 to Ki for inhibition of human CA4. The procedure, abridged: as §1

Each structure is given as a SMILES string. pKi: −log10 of the molar value.

Carbonic anhydrase 4, sequence (P22748 whole entry): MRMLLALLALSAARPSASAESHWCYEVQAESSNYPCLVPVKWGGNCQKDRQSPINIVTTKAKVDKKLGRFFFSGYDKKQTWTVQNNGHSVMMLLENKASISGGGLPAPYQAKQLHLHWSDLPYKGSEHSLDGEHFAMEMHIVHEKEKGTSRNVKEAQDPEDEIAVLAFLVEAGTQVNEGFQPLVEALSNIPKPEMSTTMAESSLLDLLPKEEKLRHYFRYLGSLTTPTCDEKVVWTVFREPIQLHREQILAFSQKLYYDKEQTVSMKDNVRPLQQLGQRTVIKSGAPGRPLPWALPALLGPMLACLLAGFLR
Carbonic anhydrase 12, sequence (O43570 whole entry): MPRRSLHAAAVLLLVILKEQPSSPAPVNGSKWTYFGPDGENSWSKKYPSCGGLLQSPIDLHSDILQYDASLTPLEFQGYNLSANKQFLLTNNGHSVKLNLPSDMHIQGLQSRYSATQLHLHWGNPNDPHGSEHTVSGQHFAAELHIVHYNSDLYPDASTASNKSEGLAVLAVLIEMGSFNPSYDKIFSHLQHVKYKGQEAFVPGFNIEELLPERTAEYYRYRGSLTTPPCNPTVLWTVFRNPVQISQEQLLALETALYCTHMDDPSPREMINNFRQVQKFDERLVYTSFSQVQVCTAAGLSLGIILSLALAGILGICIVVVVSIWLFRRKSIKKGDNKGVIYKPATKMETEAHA
Carbonic anhydrase 1, sequence (P00915 whole entry): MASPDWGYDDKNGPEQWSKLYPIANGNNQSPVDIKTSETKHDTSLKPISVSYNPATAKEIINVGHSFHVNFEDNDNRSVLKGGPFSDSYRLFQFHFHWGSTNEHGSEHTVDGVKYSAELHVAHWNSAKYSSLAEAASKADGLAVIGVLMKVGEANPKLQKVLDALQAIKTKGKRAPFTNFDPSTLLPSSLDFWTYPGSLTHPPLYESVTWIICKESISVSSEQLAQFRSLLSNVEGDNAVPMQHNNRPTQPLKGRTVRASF

Consider `CCN[C@H]1C[C@H](C)S(=O)(=O)c2sc(S(N)(=O)=O)cc21.Cl` [DORZOLAMIDE HYDROCHLORIDE], for which the Activity turned out to be 3 mmHg in assay [1], 5.4 mmHg in assay [2], 1 mmHg in assay [3] and 2.8 mmHg in assay [4].
`NS(=O)(=O)c1ccc(CCN(Cc2ccc(F)cc2)C(=O)CN(CCC(=O)O)CCc2ccccc2)cc1`: the Ratio Ki in assay [5] worked out at 0.2; in assay [6] it was 4.1; in assay [8], 47.6; in [9], 10.9; in assay [10], 2.7; in [14] it was 0.06. In addition, the Activity in assay [1] is reported as 2.4 mmHg; in assay [2], 4.8 mmHg; in assay [3], 1.3 mmHg; in assay [4] it was 3.2 mmHg. The pKi in assay [7] was 6.38; in assay [11], 8.06; in assay [12] it was 7.63; in assay [13], 7.02.
Regarding `NS(=O)(=O)c1ccc(CCN(Cc2ccco2)C(=O)CN(CCC(=O)O)CCc2ccccc2)cc1`, the Ratio Ki in assay [5] is 0.2; in assay [6] it was 33.1; in assay [8], 47.3; in assay [9], 11.2; in assay [10], 0.3; in assay [14], 0.007. Moreover, the Activity in assay [1] turned out to be 1.2 mmHg; in [2] it was 3.3 mmHg; in assay [4] it was 1 mmHg. The pKi is 6.47 in [7], 8.15 in [11], 8.62 in assay [12] and 7.10 in [13].

In general, pKi refers to the negative decadic logarithm of the Ki, by convention in mol/L.

For the origin of these results see ChEMBL document CHEMBL4613327, “Sulfonamide Inhibitors of Human Carbonic Anhydrases Designed through a Three-Tails Approach: Improving Ligand/Isoform Matching and Selectivity of Action” (J Med Chem, 2020).
